In brackets after ≈: the same amount, converted by molar mass.
Key:
[1] = tested on: HEK293; test: Cytotoxicity against HEK293 cells assessed as reduction in cell viability incubated for 72 hrs by SRB assay; type: toxicity, cell-based, Homo sapiens
[2] = tested on: Mycobacterium intracellulare; test: Antibacterial activity against Mycobacterium intracellulare ATCC 35761 expressing tomato RFP assessed as bacterial growth inhibition incubated for 5 days in 7H9 medium by RFP fluorescence based broth microdilution method; type: functional; conditions: ATCC 35761, 120 h, time 5 day
How it was run: (§1)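 Broth microdilution in 7H9 with 10 % ADS and 0.05 % Tween 80. Twofold nine-point dilution series. Inoculum 5 x 10⁵ cells/mL taken from a mid-log preculture. Incubation at 37 °C, 3 days for M. smegmatis and M. abscessus, 5 days for M. intracellulare. Read-out by RFP fluorescence (ex 544/em 590 nm). Controls were 1 % DMSO and 100 μM amikacin. MIC₉₀ from duplicates, averaged.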

[3] = tested on: Mycobacteroides abscessus; test: Antibacterial activity against Mycobacterium abscessus ATCC 19977 expressing tomato RFP assessed as bacterial growth inhibition incubated for 3 days in MHII medium by RFP fluorescence based broth microdilution method; type: functional; conditions: ATCC 19977, 72 h, time 3 day
How it was run: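 Broth microdilution in MHII broth with 0.05 % Tween 80, against the RFP-expressing strain. Twofold nine-point dilution series. Inoculum 5 x 10⁵ cells/mL from a mid-log preculture. Incubated 3 days at 37 °C. Read-out by RFP fluorescence (ex 544/em 590 nm). Controls were 1 % DMSO and 100 μM amikacin. MIC₉₀ from duplicates, averaged.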

[4] = tested on: Mycobacteroides abscessus; test: Antibacterial activity against Mycobacterium abscessus Bamboo harboring inactive clarithromycin-sensitive erm41 C28 sequevar assessed as bacterial growth inhibition incubated for 3 days in 7H9 medium by optical density based method; type: functional; conditions: 72 h, time 3 day
[5] = tested on: Mycobacteroides abscessus; test: Antibacterial activity against Mycobacterium abscessus ATCC 19977 expressing tomato RFP assessed as bacterial growth inhibition incubated for 3 days in 7H9 medium by RFP fluorescence based broth microdilution method; type: functional; conditions: ATCC 19977, 72 h, time 3 day; how it was run: as §1
[6] = tested on: A2780; test: Cytotoxicity against human A2780 cells assessed as reduction in cell viability incubated for 72 hrs by SRB assay; type: toxicity, cell-based
[7] = Cytotoxicity against mouse NIH3T3 cells assessed as reduction in cell viability incubated for 72 hrs by SRB assay; type: toxicity, cell-based; conditions: mouse, NIH3T3 cells
[8] = tested on: MCF7; test: Cytotoxicity against human MCF7 cells assessed as reduction in cell viability incubated for 72 hrs by SRB assay; type: toxicity, cell-based
[9] = Kinetic solubility of compound in PBS at 0.78 to 500 uM measured immediately by nephelometric method; type: physicochemical; conditions: buffer, dose 0.78-500 µM
How it was run: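 DMSO stocks prediluted in DMSO, then diluted 1:50 into PBS (2 % DMSO final) and read immediately by nephelometry at 0.78–500 μM; blank-corrected data fitted by segmental regression; quadruplicates from one stock.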

[10] = tested on: Mycobacteroides abscessus; test: Antibacterial activity against Mycobacterium abscessus ATCC 19977 expressing tomato RFP infected in human THP-1 cells assessed as bacterial growth inhibition incubated for 4 days in RPMI medium by RFP fluorescence based assay; type: functional; conditions: ATCC 19977, 96 h, time 4 day
How it was run: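 RFP M. abscessus washed, moved into RPMI, filtered through 5 µm and opsonised with 10 % human serum for 30 min. THP-1 cells infected at MOI 5:1 with PMA 40 ng/mL for 4 h at 37 °C, then washed. Infected cells (1x10⁵/well) given a ten-point twofold series. Incubated 4 days at 37 °C, 5 % CO₂. Cells PFA-fixed and DAPI-stained. RFP quantified by imaging. Controls were DMSO and 1.5 µM bedaquiline. Duplicate.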

[11] = tested on: A-375; test: Cytotoxicity against human A-375 cells assessed as reduction in cell viability incubated for 72 hrs by SRB assay; type: toxicity, cell-based
[12] = tested on: HeLa; test: Cytotoxicity against human HeLa cells assessed as reduction in cell viability incubated for 72 hrs by SRB assay; type: toxicity, cell-based
[13] = tested on: Mycolicibacterium smegmatis; test: Antibacterial activity against Mycobacterium smegmatis mc2 155 expressing tomato RFP assessed as bacterial growth inhibition incubated for 3 days in 7H9 medium by RFP fluorescence based broth microdilution method; type: functional; conditions: mc2 155, 72 h, time 3 day; how it was run: as §1
[14] = tested on: HT-29; test: Cytotoxicity against human HT-29 cells assessed as reduction in cell viability incubated for 72 hrs by SRB assay; type: toxicity, cell-based
[15] = tested on: Mycobacterium tuberculosis; test: Antibacterial activity against Mycobacterium tuberculosis H37Rv ATCC 27294 assessed as bacterial growth inhibition incubated for 7 days in 7H9 medium by optical density based microplate reader analysis; type: functional; conditions: H37Rv ATCC 27294, 168 h, time 7 day
How it was run: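 Compounds serially diluted in flat-bottom 96-well plates. Mid-log culture mixed in to a final OD₆₀₀ of 0.05. Sealed plates incubated in humidified boxes at 37 °C for 7 days with shaking at 80 rpm. Turbidity read at 600 nm. MIC₉₀ taken from dose–response curves. Two biological replicates, averaged.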

[16] = tested on: Mycobacteroides abscessus; test: Antibacterial activity against MMV688845-resistant Mycobacterium abscessus Bamboo 845R-2.1 harboring rpoB/beta subunit P473L mutation assessed as bacterial growth inhibition incubated for 3 days by optical density based analysis; type: functional; conditions: Bamboo 845R-2.1, 72 h, time 3 day
How it was run: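 Tenfold-point twofold dilution series in 7H9, final DMSO 1 %. Final ranges typically 50–0.098 or 6.25–0.012 μM. Mid-log culture added to an initial OD₆₀₀ of 0.05 (5*10⁶ CFU/mL). Incubated 3 days at 37 °C with shaking at 110 rpm. Growth taken as OD₆₀₀ on day 3 minus day 0, as % of drug-free wells. MIC₉₀ read visually from the curves. Clarithromycin as control. Two biological replicates, averaged.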

[17] = tested on: Mycobacteroides abscessus; test: Bactericidal activity against Mycobacterium abscessus ATCC 19977 assessed as reduction in viable bacteria at 3.13 uM incubated for 4 days by microplate dilution assay relative to control; type: functional; conditions: time 4 day
How it was run: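 After 4 days in the microplate dilution assay, 10 µl samples (undiluted or 1:100) were plated on 7H10 with glycerol, ADS and 400 µg/mL hygromycin. Colonies counted after 4 days at 37 °C. Done in triplicate. CFU/mL compared with the inoculum counted before incubation.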

[18] = tested on: Mycobacteroides abscessus; test: Bactericidal activity against Mycobacterium abscessus ATCC 19977 assessed as reduction in viable bacteria at 6.25 uM incubated for 4 days by microplate dilution assay relative to control; type: functional; conditions: time 4 day

Structure (SMILES) | EC50 [1] | MIC90 [2] | MIC90 [3] | MIC50 [4] | MIC90 [4] | MIC90 [5] | EC50 [6] | EC50 at 72 h [7] | EC50 [8] | Kinetic_solubility [9] | MIC50 [10] | MIC90 [10] | EC50 [11] | EC50 [12] | MIC90 [13] | EC50 [14] | MIC90 [15] | MIC90 [16] | Activity [17] | Activity [18]
O=C(N[C@H](Cc1ccccc1)C(=O)Nc1ccccc1N1CCSCC1)c1cccs1 | 19.1 µM | 0.78 µM (≈ 0.352 µg/mL) | 50 µM (≈ 22.6 µg/mL) | 2.5 µM (≈ 1.13 µg/mL) | 14 µM (≈ 6.32 µg/mL) | 12.5 µM (≈ 5.65 µg/mL) | 19.8 µM | > 30 µM | 16.4 µM | 34 µM | 12.5 µM (≈ 5.65 µg/mL) | > 100 µM | > 30 µM | > 30 µM | 3.13 µM (≈ 1.41 µg/mL) | > 30 µM | 6.25 µM (≈ 2.82 µg/mL) |  |  | 
CO[C@H]1/C=C/O[C@@]2(C)Oc3c(C)c(O)c4c(c3C2=O)C2=NC3(CCN(CC(C)C)CC3)NC2=C(NC(=O)/C(C)=C\C=C\[C@H](C)[C@H](O)[C@@H](C)[C@@H](O)[C@@H](C)[C@H](OC(C)=O)[C@@H]1C)C4=O [RIFABUTIN] |  |  |  |  | 3 µM (≈ 2.54 µg/mL) |  |  |  |  |  |  |  |  |  |  |  |  | 1.1 µM (≈ 0.932 µg/mL) |  | 
O=C(N[C@H](Cc1ccc(O)cc1)C(=O)Nc1cc(F)ccc1N1CCS(=O)(=O)CC1)c1ccccc1F | > 30 µM | 0.2 µM (≈ 0.106 µg/mL) | 6.25 µM (≈ 3.31 µg/mL) | 1.1 µM (≈ 0.583 µg/mL) | 13 µM (≈ 6.88 µg/mL) | 6.25 µM (≈ 3.31 µg/mL) | > 30 µM | > 30 µM | > 30 µM | 158 µM | 3.13 µM (≈ 1.66 µg/mL) | 25 µM (≈ 13.2 µg/mL) | > 30 µM | > 30 µM | 6.25 µM (≈ 3.31 µg/mL) | > 30 µM | 0.78 µM (≈ 0.413 µg/mL) |  |  | 
O=C(N[C@H](Cc1ccccc1)C(=O)Nc1ccccc1N1CCS(=O)(=O)CC1)c1cccs1 | > 30 µM | 0.1 µM (≈ 0.0484 µg/mL) | 3.13 µM (≈ 1.51 µg/mL) | 0.24 µM (≈ 0.116 µg/mL) | 1.7 µM (≈ 0.822 µg/mL) | 3.13 µM (≈ 1.51 µg/mL) | 23.6 µM | > 30 µM | > 30 µM | 62 µM | 0.78 µM (≈ 0.377 µg/mL) | 6.25 µM (≈ 3.02 µg/mL) | > 30 µM | > 30 µM | 1.56 µM (≈ 0.754 µg/mL) | > 30 µM | 0.2 µM (≈ 0.0967 µg/mL) |  | 95% | 99%
CC[C@H]1OC(=O)[C@H](C)[C@@H](O[C@H]2C[C@@](C)(OC)[C@@H](O)[C@H](C)O2)[C@H](C)[C@@H](O[C@@H]2O[C@H](C)C[C@H](N(C)C)[C@H]2O)[C@](C)(OC)C[C@@H](C)C(=O)[C@H](C)[C@@H](O)[C@]1(C)O [CLARITHROMYCIN] |  |  |  |  |  |  |  |  |  |  |  |  |  |  |  |  |  | 0.27 µM (≈ 0.202 µg/mL) |  | 
O=C(N[C@H](Cc1ccsc1)C(=O)Nc1ccccc1N1CC[S+]([O-])CC1)c1cccs1 |  | 0.2 µM (≈ 0.0947 µg/mL) | 12.5 µM (≈ 5.92 µg/mL) | 3.4 µM (≈ 1.61 µg/mL) | 15 µM (≈ 7.1 µg/mL) | 6.25 µM (≈ 2.96 µg/mL) | > 30 µM | > 30 µM | > 30 µM | 74 µM | 12.5 µM (≈ 5.92 µg/mL) | 100 µM (≈ 47.4 µg/mL) | > 30 µM | > 30 µM | 3.13 µM (≈ 1.48 µg/mL) | > 30 µM | 6.25 µM (≈ 2.96 µg/mL) |  |  | 
O=C(N[C@H](Cc1ccccc1)C(=O)Nc1ccccc1C1CCSCC1)c1cccs1 |  | 6.25 µM (≈ 2.82 µg/mL) | 100 µM (≈ 45.1 µg/mL) | 21 µM (≈ 9.46 µg/mL) | 44 µM (≈ 19.8 µg/mL) | 50 µM (≈ 22.5 µg/mL) | > 30 µM | > 30 µM | > 30 µM | 39 µM | > 100 µM | > 100 µM | > 30 µM | > 30 µM | 6.25 µM (≈ 2.82 µg/mL) | > 30 µM | > 25 µM |  |  | 
O=C(N[C@H](Cc1ccccc1)C(=O)Nc1cc(F)ccc1N1CCSCC1)c1cccs1 |  | 0.78 µM (≈ 0.366 µg/mL) | 50 µM (≈ 23.5 µg/mL) | 1.4 µM (≈ 0.657 µg/mL) | 14 µM (≈ 6.57 µg/mL) | 25 µM (≈ 11.7 µg/mL) | > 30 µM | > 30 µM | > 30 µM | 37 µM | 3.13 µM (≈ 1.47 µg/mL) | > 100 µM | > 30 µM | > 30 µM | 3.13 µM (≈ 1.47 µg/mL) | > 30 µM | 1.56 µM (≈ 0.733 µg/mL) |  |  | 
O=C(N[C@H](Cc1ccsc1)C(=O)Nc1ccccc1N1CCOCC1)c1ccccc1F |  | 0.78 µM (≈ 0.354 µg/mL) | 12.5 µM (≈ 5.67 µg/mL) | 1.9 µM (≈ 0.862 µg/mL) | 7 µM (≈ 3.17 µg/mL) | 12.5 µM (≈ 5.67 µg/mL) | > 30 µM | > 30 µM | > 30 µM | 31 µM | 6.25 µM (≈ 2.83 µg/mL) | 25 µM (≈ 11.3 µg/mL) | > 30 µM | > 30 µM | 1.56 µM (≈ 0.708 µg/mL) | > 30 µM | 3.13 µM (≈ 1.42 µg/mL) |  |  | 
O=C(N[C@H](Cc1ccccc1)C(=O)Nc1ccccc1N1CCSCC1)c1ccccc1F | 6.3 µM | 0.78 µM (≈ 0.362 µg/mL) | 50 µM (≈ 23.2 µg/mL) | 3 µM (≈ 1.39 µg/mL) | 18 µM (≈ 8.34 µg/mL) | 12.5 µM (≈ 5.79 µg/mL) | 14.9 µM | > 30 µM | 13.6 µM | 28 µM | 12.5 µM (≈ 5.79 µg/mL) | > 100 µM | 18.6 µM | > 30 µM | 3.13 µM (≈ 1.45 µg/mL) | > 30 µM | 6.25 µM (≈ 2.9 µg/mL) |  |  | 

— ChEMBL document CHEMBL5344415, “Synthesis and Characterization of Phenylalanine Amides Active against Mycobacterium abscessus and Other Mycobacteria” (J Med Chem, 2023)
